SR-BI DiI inh = mouse SR-BI HDL lipid transfer inhibition; 0.96% of 320,000 active; inhibition, % at 12.5 µM; ldlA[mSR-BI] CHO cells, DiI-HDL uptake fluorescence, 3 h; Q61009;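 active = mean replicate inhibition of at least 70% and a set share of replicates each scoring 70 or more; inconclusive = meets just one of the two criteria; inactive = fails both criteria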;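 note: 0% = median of neutral control wells and 100% = median of positive control wells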
JMJD2C inh = inhibitors of human GASC-1 (JMJD2C) demethylase. Q9H3R0. GST-JMJD2C(1-420) H3K9me3 demethylation, DELFIA europium. inhibition, % at 2.35 µM. 0.069% of 330,000 active. AID 2099;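 active = more than half of a compound's replicate wells show inhibition beyond 50%, single wells judged on their own value; inconclusive = some, but no more than half, of replicates pass 50% inhibition; inactive = no replicate passes 50% inhibition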;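 note: signal counts dimethyl H3K9 product captured on neutravidin plate; 0% = median of DMSO wells and 100% = 0.3 times that DMSO median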
FXN GAA850 act = increases GAA850 frataxin promoter reporter activity. HEK293 lucGAA850 FXN promoter luciferase reporter, 24 h; percent of 10 µM SAHA response. activation, % at 6 µM. 0.56% of 360,000 active. AID 540364;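 active = activation above the average of all compounds screened plus 3 SD, cutoff fixed separately per campaign, cut at about 7.5% in these data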;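 note: 0% = DMSO wells and 100% = 10 µM SAHA wells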
AHR activator = human AHR activation. P35869. AHR-responsive luciferase reporter cells, luminescence. activation, % at 5 µM. 2.5% of 320,000 active. AID 2796; in the data active = activation above about 47%;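 note: 0% = vehicle wells and 100% = reference agonist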
Target sequence (P35869 whole entry, looked up): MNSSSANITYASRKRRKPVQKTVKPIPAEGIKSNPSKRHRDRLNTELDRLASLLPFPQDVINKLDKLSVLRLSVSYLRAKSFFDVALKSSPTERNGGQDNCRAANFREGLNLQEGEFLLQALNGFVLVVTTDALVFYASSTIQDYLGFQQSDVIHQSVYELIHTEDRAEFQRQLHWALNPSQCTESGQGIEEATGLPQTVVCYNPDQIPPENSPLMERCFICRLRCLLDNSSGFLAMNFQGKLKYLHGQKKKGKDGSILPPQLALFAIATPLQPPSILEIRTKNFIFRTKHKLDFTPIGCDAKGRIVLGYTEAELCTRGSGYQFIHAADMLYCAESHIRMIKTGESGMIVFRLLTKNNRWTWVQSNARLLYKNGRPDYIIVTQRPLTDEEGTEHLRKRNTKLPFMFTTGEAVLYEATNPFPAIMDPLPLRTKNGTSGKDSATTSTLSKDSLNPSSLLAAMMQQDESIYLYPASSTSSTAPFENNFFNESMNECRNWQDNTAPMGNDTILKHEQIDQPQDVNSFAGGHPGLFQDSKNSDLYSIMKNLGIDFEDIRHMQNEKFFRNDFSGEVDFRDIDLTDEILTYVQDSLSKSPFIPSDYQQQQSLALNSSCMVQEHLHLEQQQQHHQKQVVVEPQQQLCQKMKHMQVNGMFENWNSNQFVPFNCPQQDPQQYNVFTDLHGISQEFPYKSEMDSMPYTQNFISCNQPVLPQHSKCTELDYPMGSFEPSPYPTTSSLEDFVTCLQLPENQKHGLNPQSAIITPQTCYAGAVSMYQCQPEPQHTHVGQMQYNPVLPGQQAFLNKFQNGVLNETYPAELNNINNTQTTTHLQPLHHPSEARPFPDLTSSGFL
SR-BI DiI-HDL act = enhances SR-BI lipid uptake from DiI-HDL; AID 504775; 0.096% of 320,000 active; CHO ldlA[mSR-BI] cells, DiI-HDL uptake fluorescence, 3 h; 100 = double the neutral-control signal; activation, % at 12.5 µM;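 active = mean replicate activation of at least 60% and every replicate at or above 60%; inconclusive = mean or all-replicate condition met, but not both; inactive = mean below 60% and not all replicates reaching 60%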;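 note: 0% = median plate neutral-control signal and 100% = twice that signal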
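System: LDL receptor-deficient CHO ldlA cells overexpressing murine SR-BI | Timing: 3 h uptake period with compound, 37 °C | Medium: HEPES-buffered (25 mM, pH 7.4) F12 plus 0.5% BSA | Dosing: Single-point compound dose | Signal: Bottom-read fluorescence, 550/595 nm | Read-out: Retained DiI signal reflecting DiI-HDL uptake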
Active calls of the source: *; ? = inconclusive; . = no result given. Hits are enriched below; roughly 3.7% of the tested compounds scored in any of these assays.

SMILES	SR-BI DiI inh	JMJD2C inh	FXN GAA850 act	AHR activator	SR-BI DiI-HDL act
CC(=O)Nc1cccc(OCC(=O)Nc2cccc(S(=O)(=O)N3CCCC3)c2)c1	-450	.	0	.	449*
c1ccc(-c2cn3c4c(sc3n2)CCCC4)cc1	16	4	-5	66*	-16
CC(NC(=O)CCNC(=O)c1ccccc1Cl)c1ccc(-n2ccnc2)cc1 (stereo not drawn)	-37	7	-1	11	.
Oc1csc(Cc2nc(-c3ccc(-c4ccccc4)cc3)cs2)n1	31	1	4	65*	-31
COc1ccc(NC(=O)c2ccco2)cc1NC(=O)c1cc2ccccc2o1	-5	5	-1	62*	5
O=C1/C(=C/c2ccc(O)c(O)c2)SC(=S)N1Nc1ccccc1	39	8	7.8*	.	-39
Cc1ccc(-n2nc(C)cc2Nc2ncc(Cl)cc2Cl)cc1	82*	-2	5	44	-82
CCOC(=O)c1noc(C)c1C(=O)Nc1nccs1	-9	-16	0	2	9
Cc1[nH]n(C(N)=S)c(=O)c1N=Nc1cccc([N+](=O)[O-])c1C	-14	7	2	19	14
CC(NC(=O)c1cccc(N(C)C)c1)c1ccc(-n2ccnc2)cc1 (stereo not drawn)	7	13	2	18	-7
COc1ccc(-c2c(-c3ccsc3)oc3ccc(N4CCOCC4)cc23)cn1	49	16	2	59*	-49
CCOC(=O)c1c(NC(=O)COC(=O)c2nccnc2N)sc(C(=O)N(C)C)c1C	-1	0	1	0	1
O=C(CN1CCN(c2ccccc2O)CC1)Nc1ccc2c(c1)OCCCO2	23	5	3	6	-23
COc1ccc(-c2csc(NC(C)=O)n2)cc1OC	4	-4	1	3	-4
Cc1cc(NC(=O)c2ccc(C)s2)n(-c2nc3ccccc3[nH]2)n1	72*	5	-1	19	-72
O=c1[nH]c2ccccc2nc1CCc1ccccc1	-2	5	6	58*	2
CCc1cc(=O)oc2cc(C)cc(OCC(=O)NCc3cccnc3)c12	10	10	-2	49*	-10
Oc1ccccc1-n1c(-c2ccccc2)ccc1-c1ccccc1	11	-3	-2	51*	-11
CO/N=C/c1cc([N+](=O)[O-])ccc1Sc1ccc(C)cc1	19	-7	1	-2	-19
Cc1ccccc1OCCNc1cc(N2CCNCC2)ccc1[N+](=O)[O-]	.	-15	.	16	.
c1ccc(-c2nnc(-c3ccccc3)c(-c3c[nH]c4ccccc34)n2)cc1	76*	23	3	22	-76
CCN(CC)CCNc1cc(C)c(C#N)c2nc3ccccc3n12	-18	2	3	48*	18
CCSc1nc2c(c(=O)[nH]1)C(c1cccnc1)C(C(=O)OC)=C(C)N2 (stereo not drawn)	-23	-8	-2	4	23
COC(=O)c1ccc2c(c1)SC1=C(CCCC1=O)N2	18	-4	2	60*	-18
O=C(Nc1ncc(Cc2cc(Cl)ccc2Cl)s1)c1ccc([N+](=O)[O-])cc1	82*	3	2	2	-82
SMILES	SR-BI DiI inh	JMJD2C inh	FXN GAA850 act	AHR activator	SR-BI DiI-HDL act
O=C(Nc1nnc(C2CC2)s1)c1ccncc1	-7	-5	-1	13	7
Oc1[nH]c2ccccc2c1N=Nc1ccc(C(F)(F)F)cn1	8	2	1	55*	-8
CCOC(=O)CCCCCC(=O)Nc1ccc2c(c1)C(=O)N([C@H](C)CO)C[C@@H](C)[C@@H](CN(C)C(=O)CCC(F)(F)F)OCCCC[C@H](C)O2	.	.	-1	.	.
Cc1ccc2nc(SCC(=O)NC3CCS(=O)(=O)C3)[nH]c2c1 (stereo not drawn)	-14	0	-1	13	14
CCCCN(CC)CCCNC(=O)c1cc2c(=O)n(C)c3ccccc3c2n1C	66	0	2	7	-66
CS(=O)(=O)c1cccc(C(=O)Nc2cccc(S(=O)(=O)N3CCCC3)c2)c1	83*	.	-2	.	-83
CCOc1ccc(CCN2C(=O)c3ccc(C(=O)O)cc3C2=O)cc1OCC	-14	73	2	0	14
O=C(NNC(=O)C1CCN(S(=O)(=O)c2ccccc2)CC1)c1ccccc1O	83*	94*	3	11	-83
CC(=O)NS(=O)(=O)c1cccnc1Nc1cccc(Cl)c1	-19	-15	0	5	19
COC(=O)C(CCCN1C(=O)c2ccccc2C1=O)(NC(C)=O)c1nn[nH]n1 (stereo not drawn)	0	1	2	2	0
Cc1ccc(OCC(=O)N/N=C\c2cccn2C)c([N+](=O)[O-])c1	-1	-7	1	6	1
CC(=O)N1CCCc2ccc(NS(=O)(=O)c3ccccc3)cc21	-8	15	4	12	8
O=C(Nc1ccc(Br)c(Cl)c1)c1ccco1	19	5	5	75*	-19
Cc1c(-n2c(=O)n(Cc3ccccc3)c(=O)c3[nH]cnc32)cccc1S(C)=O (stereo not drawn)	-15	16	-1	0	15
CN(C)/C=N/NC(=O)c1ccccc1	7	1	7	0	-7
COc1ccc(C(=O)Nc2cccc([N+](=O)[O-])c2)cc1Br	83*	-5	1	-15	-83
COn1c(-c2ccc(Cl)cc2)nc2ccc(Cl)cc21	51	18	5	30	-51
CC1(c2ccc(Cl)cc2Cl)NC(=O)N(CC(=O)NCCC2=CCCCC2)C1=O (stereo not drawn)	.	.	-2	.	.
S=C1NC2(CCS1)Oc1ccccc1C1CC(c3ccccc3)=NN12 (stereo not drawn)	.	-7	.	.	.
N#Cc1cccnc1Nc1cccc(Cl)c1	-11	-2	3	77*	11
Cc1c(Cl)sn(-c2ccc(Cl)cc2)c1=O	72*	.	-1	.	-72
CCC(=O)N1CCN(c2ccccc2NC(=O)c2ccc(-c3cccc([N+](=O)[O-])c3)o2)CC1	76*	-1	-5	19	-76
COc1cccc(-n2c([S-])c(C(=O)Nc3ccc(S(=O)(=O)N4CCOCC4)cc3)[n+]3cc(C(N)=O)ccc23)c1	-17	10	1	65*	17
O=C(Nc1ccc(F)cc1)C1CCN(C(=O)NCc2ccccc2)CC1	.	-7	3	1	.
N#CC1=C(N)Oc2cc(N)ccc2C1c1ccsc1 (stereo not drawn)	1	3	2	84*	-1
SMILES	SR-BI DiI inh	JMJD2C inh	FXN GAA850 act	AHR activator	SR-BI DiI-HDL act
CCCOc1ccc(-c2c(C(=O)N/N=C/c3ccc(C)o3)nnn2-c2nonc2N)cc1	78*	-3	1	-5	-78
CCCn1nc(NC(C)=O)c2cc3cccc(C)c3nc21	-5	1	2	48*	5
O=C(NNC(=S)Nc1cccc(Cl)c1)c1ccccc1	-26	4	5	1	26
COc1cc(/C=N/NC(=O)Cc2cccs2)c([N+](=O)[O-])cc1OC	-22	-6	1	49*	22
O=c1c2c([nH]c3ccc(Br)cc13)CCCC2	32	-3	0	1	-32
CN=C1NC(C)(C)C2CCC(C)(CC2)S1	-6	.	-2	.	6
O=C(N/N=C/c1cc(Cl)cc([N+](=O)[O-])c1O)c1cccc(S(=O)(=O)N2CCOCC2)c1	125*	.	1	.	-125
